Publication PMC4392893 (Cancer chemotherapy and pharmacology, 2014)
Like-named read-outs stand apart in the source and are kept apart here. One block for each compound: values may come before it.

Key:
[1] = system: osteoblastic differentiation and mineralization; details: in vitro, associated with Smad signaling; cited from earlier work
MiPaPc xenografts = details: 10 and 20 mg/kg i.p., ref Manuscripts in preparation 2013; cited from earlier work
[2] = system: SCC Tu212 xenograft tumors; details: cited from earlier work
osteoclastogenesis = details: in vitro; cited from earlier work
[3] = Partition ratio and stability in fresh mouse whole blood; assay type: in vitro ADME; details: 24-hour incubation in whole blood at 37°C
Summary of the method: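 Fresh mouse whole blood (heparin in citrate-phosphate-dextrose) was spiked in silanized amber vials and kept on ice or at 37°C for 24 h. On ice, aliquots were taken at 0, 5, 15, 30, 60, 120 and 240 min. Red cells were pelleted at 10,000 rpm for 3 min, and plasma was frozen at −20°C before LC/MS/MS. For partitioning, equal amounts (3.9–2000 nM) went into plasma and whole blood.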

[4] = system: human α1-acid glycoprotein; assay: Binding to α1-acid glycoprotein by ultracentrifugation; details: α1-acid glycoprotein 1 mg/ml
Summary of the method: (§1)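 Ultracentrifugation binding assay. Matrices were thawed mouse, rat, dog or human plasma, human serum albumin (40 mg/ml in PBS, pH 7.4) or α1-acid glycoprotein (1 mg/ml). Samples were incubated 30 min at 37°C, then spun at 90,000 rpm for 3 h at 4°C. Drug was measured by LC/MS/MS before and after spinning, with upper supernatant taken as unbound. Supernatant protein-free status was confirmed by DC protein assay. Binding was calculated from percent recovered.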

[5] = EF-24 stability in dog plasma; assay type: in vitro ADME; details: for Half-life in plasma: dog plasma, 4°
Summary of the method: (§2)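 Test compound at 31.25 or 1000 nM was held in plasma at 4°C and 37°C for 24 h. Plasmas: mouse and rat from heparin-CPD blood, dog heparinised, human from healthy volunteers. Aliquots at 5, 15 and 30 min and 1, 2, 4, 6 and 24 h went into silanized tubes, were frozen at −20°C, then protein-precipitated with methanol. Samples were quantified by LC/MS/MS (m/z 312→149) against an internal standard. Half-lives were derived from loss over time.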

[6] = EF-24 stability in rat plasma; assay type: in vitro ADME; details: for Half-life in plasma: 4°
Summary of the method: as §2

[7] = EF-24 stability in human plasma; assay type: in vitro ADME; details: for half-life at 31.25 nM / half-life at 1000 nM: human, plasma, Half-life in plasma
Summary of the method: as §2

human serum albumin = human serum albumin (Homo sapiens, UniProt P02768); assay: Binding to human serum albumin by ultracentrifugation; details: human serum albumin 40 mg/ml in phosphate buffered saline, pH 7.4
Summary of the method: as §1

[8] = system: HCT-116 human colon tumor xenograft; details: cited from earlier work
[9] = system: NCI anti-cancer cell line screen; details: read-out: Mean GI50; cited from earlier work
[10] = NADPH-dependent metabolism in human liver microsomes; assay type: in vitro ADME; details: 10 μM, 120 minutes (Fig 4 legend)
Summary of the method: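 Pooled human liver microsomes came from livers unsuitable for transplantation. They were preincubated 2 min in 100 mM potassium phosphate (pH 7.4), 5 mM MgCl2 ± 1.0 mM NADPH at 37°C. Reactions were started with test compound (10 µM) at 0.2–1 mg/ml protein and ran 120 min. NADPH-free incubations served as controls. Reactions were quenched with ice-cold methanol (2:1), and remaining drug was quantified by LC/MS/MS.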

[11] = Pharmacokinetics in male CD2F1 mice; assay type: in vivo, mouse; details: for Bioavailability: by comparison of AUC values
Summary of the method: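 Male CD2F1 mice (19–26 g) received 10 mg/kg in D5W:DMSO (9:1) by tail-vein i.v., i.p. or oral gavage. Cardiac-puncture blood was drawn under methoxyflurane, two mice per time point, at 3–240 min (i.v.) or 3–480 min (i.p., oral). Plasma was analysed by LC/MS/MS. Half-life came from compartmental and AUC/CL from noncompartmental analysis of mean concentrations, bioavailability from AUC ratios. Urine was pooled over 24 h after 25 or 32 mg/kg i.v.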

[12] = NADPH-dependent metabolism in mouse liver microsomes; assay type: in vitro ADME; details: 10 μM, 15-minute incubation
Summary of the method: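 Liver microsomes came from male CD2F1 mice, untreated or given phenobarbital (80 mg/kg) or 3-methylcholanthrene (20 mg/kg) i.p. for 3 days. Microsomes were isolated on day 4 by differential centrifugation. Test compound at 10 µM was incubated at 37°C with 0.2–1 mg/ml protein, 1.0 mM NADPH, 5 mM MgCl2 and 100 mM potassium phosphate, pH 7.4, for 15 min. Controls lacked NADPH. Reactions were stopped with ice-cold methanol, and remaining drug was measured by LC/MS/MS.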

[13] = Light sensitivity during assay development; assay type: physicochemical; details: second peak prevented by aluminum foil or amber vials
[14] = EF-24 stability in mouse plasma; assay type: in vitro ADME; details: for Half-life in plasma: mouse plasma, 4°
Summary of the method: as §2

[15] = athymic nude mice, cited from earlier work
NF-kB pathway = details: mouse RAW264.7 macrophages; cited from earlier work
IKKβ = details: cited from earlier work
[16] = 10 mg/kg, intraperitoneal, male CD2F1 mice
[17] = 10 mg/kg, oral, male CD2F1 mice
[18] = male, CD2F1, mouse, plasma, ip, 10 mg/kg
[19] = male, CD2F1, mouse, plasma, iv, 10 mg/kg
[20] = male, CD2F1, mouse, plasma, po, 10 mg/kg

Chain of human serum albumin (P02768 25-609): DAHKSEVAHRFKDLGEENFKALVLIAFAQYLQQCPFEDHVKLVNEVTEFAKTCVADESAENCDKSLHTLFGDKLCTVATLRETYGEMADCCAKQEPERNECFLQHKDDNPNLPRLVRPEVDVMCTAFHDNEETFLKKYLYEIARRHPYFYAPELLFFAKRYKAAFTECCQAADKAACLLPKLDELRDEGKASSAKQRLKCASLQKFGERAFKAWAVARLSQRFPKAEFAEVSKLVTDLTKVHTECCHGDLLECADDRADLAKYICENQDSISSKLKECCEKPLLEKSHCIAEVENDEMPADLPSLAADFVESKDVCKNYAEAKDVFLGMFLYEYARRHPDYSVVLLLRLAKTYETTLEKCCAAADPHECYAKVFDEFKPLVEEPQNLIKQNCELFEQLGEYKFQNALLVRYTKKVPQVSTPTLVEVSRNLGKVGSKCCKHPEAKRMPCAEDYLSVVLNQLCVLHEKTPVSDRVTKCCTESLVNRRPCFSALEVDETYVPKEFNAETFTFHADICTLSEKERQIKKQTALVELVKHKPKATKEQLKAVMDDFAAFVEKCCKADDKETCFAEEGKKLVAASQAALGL

Structure (SMILES): CN1C/C(=C\c2ccccn2)C(=O)/C(=C/c2ccccn2)C1 [UBS-109]
Effect on osteoblastic differentiation and mineralization [1]: unique stimulatory effect
Effect on xenografts (MiPaPc xenografts): dose response
Effect on xenografts ([2]; 50, 100 and 150 mg/kg p.o., ref Manuscripts in preparation 2013): dose response
Effect on osteoclastogenesis as compared with curcumin (osteoclastogenesis): suppressive effect

Stability in whole blood [3]: Multi-exponential loss
Percent bound [4]: < 20%
Half-life in plasma ([5]; 31.25 nM): Stable
Half-life in plasma ([5]; 1000 nM): Stable
half-life ([5]; dog, plasma): 35 h
half-life at 31.25 nM ([5]; dog, plasma): 36 h
half-life at 1000 nM ([5]; dog, plasma): 33 h
Half-life in plasma ([6]; rat plasma, 31.25 nM): Stable
Half-life in plasma ([6]; rat plasma, 1000 nM): Stable
Stability in plasma ([6]; rat plasma, 24-hour period): stable
half-life at 31.25 nM ([6]; rat, plasma): 50 h
half-life at 1000 nM ([6]; rat, plasma): 66 h
Stability in plasma ([7]; 24-hour period): stable
half-life at 31.25 nM ([7]; 4°): 84 h
half-life at 31.25 nM ([7]; 37°): 79 h
half-life at 1000 nM ([7]; 4°): 100 h
half-life at 1000 nM ([7]; 37°): 58 h
Percent bound (human serum albumin): 95-100%
EF-24 consumed by NADPH-dependent metabolism [10]: > 70%
Time of secondary peak concentration ([11]; 10 mg/kg, i.p., male CD2F1 mice, plasma): 360 min
Peak plasma concentration ([11]; 10 mg/kg, i.v., male CD2F1 mice): 2.5 µM
Bioavailability ([11]; 10 mg/kg, intraperitoneal): 34.7%
t1/2z [11, 16]: 3.65 h
t1/2α [11, 16]: 8.9 min
Cmax ([11]; 10 mg/kg, intraperitoneal, male CD2F1 mice, plasma): 0.833 µM
t1/2α ([11]; 10 mg/kg, intravenous, male CD2F1 mice): 0.4 min
Bioavailability ([11]; 10 mg/kg, oral): 60.1%
t1/2z [11, 17]: 2.95 h
t1/2α [11, 17]: 3.3 min
Cmax ([11]; 10 mg/kg, oral, male CD2F1 mice, plasma): 0.882 µM
AUC [11, 18]: 346 nM·h
Tmax [11, 18]: 3 min
half-life ([11]; male, CD2F1, mouse, plasma, ip, 10 mg/kg, t1/2z, intraperitoneal, male CD2F1 mice): ~3.33 h
AUC [11, 19]: 996 nM·h
Tmax [11, 19]: 2.7 min
Vd [11, 19]: 4.85 L/kg
clearance [11, 19]: 28.9 L/h/kg
Cmax ([11]; male, CD2F1, mouse, plasma, iv, 10 mg/kg, Cmax, male CD2F1 mice): 2.49 µM
half-life ([11]; male, CD2F1, mouse, plasma, iv, 10 mg/kg, t1/2z (terminal elimination half-life), male CD2F1 mice): 1.23 h
half-life ([11]; male, CD2F1, mouse, plasma, iv, 10 mg/kg, t1/2β, male CD2F1 mice): 0.09 h
AUC [11, 20]: 599 nM·h
Tmax [11, 20]: 3 min
half-life ([11]; male, CD2F1, mouse, plasma, po, 10 mg/kg, t1/2z, male CD2F1 mice): ~3.33 h
EF-24 in 24-hour pooled urine ([11]; mice administered 25 mg/kg or 32 mg/kg intravenously): not detected
EF-24 consumed by NADPH-dependent metabolism ([12]; liver microsomes from 3MC-pretreated mice): 54%
EF-24 consumed by NADPH-dependent metabolism ([12]; liver microsomes from PB-pretreated mice): 41%
EF-24 consumed by NADPH-dependent metabolism ([12]; liver microsomes from untreated mice): 40%
Stability to light [13]: light sensitivity
Half-life in plasma ([14]; 31.25 nM): Stable
Half-life in plasma ([14]; 1000 nM): Stable
half-life ([14]; mouse, plasma): 11 h
half-life at 31.25 nM ([14]; mouse, plasma): 12 h
half-life at 1000 nM ([14]; mouse, plasma): 10 h
Structure (SMILES): CC(=O)O.O=C1C(=Cc2ccccc2F)CNCC1=Cc1ccccc1F [EF-24, 3,5-bis[(2-fluorophenyl)methylene]-4-piperidinone acetate]
Tumor growth in vivo ([8]; dose of 200 μg/kg): inhibited tumor growth
Growth of HCT-116 human colon tumor xenograft ([8]; mice, little apparent toxicity, no reference given): potent growth inhibition
GI50 [9]: 0.7 µM

Structure (SMILES): O=C1C(=Cc2ccccn2)CNCC1=Cc1ccccn1 [EF31, 3,5-Bis(2-pyridinylmethylidene)-4piperidone]
Effect on xenograft tumors ([2]; 15 and 25 mg/kg i.p.): dose-response
Average AUC(0-∞) ([15]; 15 mg/kg i.p.): 3386 h x ng mL^−1
Average AUC(0-∞) ([15]; 25 mg/kg i.p.): 7769 h x ng mL^−1
Effect on osteoclastogenesis as compared with curcumin (osteoclastogenesis): suppressive effect
Fold more potent blocker of NF-kB pathway activity than EF24 (NF-kB pathway): 7 fold
Fold more potent blocker of NF-kB pathway activity than curcumin (NF-kB pathway): > 10 fold
Fold more effective inhibition of IKKβ vs. EF24 (IKKβ): ~ 65 fold
